The values that follow come from publication PMC2612038 (Journal of molecular biology, 2008).

Series [1] relates to Hdm2-ABD lacking the H1 and/or H2 segments. Nature of the series: CD co-assembly of A1-mini with Hdm2-ABD lacking H1 and/or H2 segments. The format is binding, human. As to conditions: deletion of the H1 and/or H2 segments (Suppl. Fig. 1).
The nature of series [2]: Sedimentation velocity AUC of the isolated polypeptide. It is filed as physicochemical. A digest of the protocol: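 Sedimentation velocity was run at 50,000 rpm and 20 °C, with Rayleigh interference scans every 1 min. Samples were dialysed into 10 mM sodium phosphate pH 6.0 with 10 mM NaCl (150 mM for high ionic strength), and the dialysate was the reference. Analysis used c(s) with maximum-entropy regularisation (p = 0.7, n = 100), with s from main-peak integration and weight-average f/f0. c(M) came from c(s). c(s, f/f0) used an f/f0 grid of 1.2–2.2 and s of 0.1–5 S.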

The subject of series [3] is 15N-Hdm2-ABD. The experiment in a line: 2D 1H-15N HSQC NMR of 15N-Hdm2-ABD with Arf peptide. The format is binding, human. A digest of the protocol: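 15N-Hdm2-ABD was expressed in E. coli in MOPS minimal medium with 15NH4Cl and purified. […] Combined shift perturbation: Δδ1H/15N = [(Δδ1HN)² + 0.0289·(Δδ15NH)²]^1/2, each difference taken as bound minus free.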
The test system of series [4] is Mdm2. Nature of the series: Nucleolar co-localization with endogenous Mdm2 after nuclear micro-injection. The format is cell-based, mouse. As to conditions: for cells with co-localization with Mdm2 in nucleoli: 0.5 mg/mL TR-A1-mini injected into nuclei, 4 hour recovery, anti-mdm2 2A10.
In series [5] the test system is Arf-null NIH 3T3 mouse fibroblasts. The experiment in a line: BrdU incorporation / cell cycle arrest assay after nuclear micro-injection. It is filed as cell-based. As to conditions: peptide 2–4 mg/ml, BrdU 10 μM, 8 hours, 3 independent experiments. In general terms: Uptake of a labelled nucleoside into DNA is a usual measure of proliferation.
Series [6] is described as follows: Solubility. It is filed as physicochemical. As to conditions: co-assemblies with Hdm2-ABD.
A short description of series [7]: Structure in isolation. The format is physicochemical. As to conditions: for structure in isolation: absence of oppositely charged partner. A digest of the protocol:
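Uniformly 13C/15N-labelled Hdm2-ABD (2 mM) was studied in 10 mM sodium phosphate, 10 mM NaCl, 0.01% azide, 6% D2O, pH 6.0, 25 °C. Backbone assignments came from HSQC, CT-HNCA, CT-HN(CO)CA, HNCACB and CBCA(CO)NH spectra, and side chains from C(CO)NH- and H(CCO)NH-TOCSY. 1H was referenced to external TSP, with 13C/15N referenced indirectly.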

For series [8] the following is noted: cited from earlier work.
Series [9] in a line: Pulsed magnetic field gradient/diffusion NMR of free Hdm2-ABD. The format is physicochemical. As to conditions: 1 mM 15N-Hdm2-ABD, 10 mM sodium phosphate, 10 mM NaCl, pH 6; dioxane standard. A digest of the protocol:
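Diffusion was recorded at 600 MHz on 1 mM 15N-Hdm2-ABD in 10 mM sodium phosphate, 10 mM NaCl, pH 6. A 15N-filtered BPP-MAXY-D sequence gave 1D spectra across gradient strengths of 1–60 G cm−1. Dioxane served as internal standard to normalise for solution conditions. Equivalent unfolded chain length was estimated from Rh = (2.21 ± 1.07)N^(0.57 ± 0.02).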

For series [10] the following is noted: cited from earlier work. This is another data set of the same source.
The subject of series [11] is nucleoli of Arf-null NIH 3T3 mouse fibroblasts. Nature of the series: Nucleolar localization after nuclear micro-injection. It is filed as cell-based. The settings on record: 0.5 mg/mL TR-A1-mini injected into nuclei; 33/42 cells; 4 hour recovery.
The target of series [12] is Hdm2-ABD (Homo sapiens, UniProt Q00987). The settings on record: cited from earlier work.
Series [13] deals with 15N-Hdm2-ABD. As to conditions: 3 equivalents; cited from earlier work.
Series [14] deals with mouse fibroblasts. As to conditions: cited from earlier work.
For series [15], the system named is Mdm2. As to conditions: cited from earlier work.
For series [16], the system named is 15-residue peptide containing the H1 segment of Hdm2. The settings on record: cited from earlier work.
For series [17], the target named is Arf-binding domain of Hdm2 (Hdm2-ABD), residues 210-304 (human, UniProt Q00987 210-304). Nature of the series: circular dichroism. On the technique in general: Circular dichroism is widely used to follow secondary structure.
Setting [18] is: 0.5 mM, 20 °C, 10 mM sodium phosphate pH 6.0, 10 mM NaCl, c(s) model.

“Also recorded” adds a separate entry of the source. Read-outs that look alike come from different tables or passages of the source.

Hdm2-ABD, sequence (Q00987 210-304): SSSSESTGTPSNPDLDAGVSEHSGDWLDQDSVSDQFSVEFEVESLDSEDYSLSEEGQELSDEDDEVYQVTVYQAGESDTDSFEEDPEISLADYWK
Arf-binding domain of Hdm2 (Hdm2-ABD), residues 210-304, sequence (Q00987 210-304): as above

For `CC(C)C[C@H](NC(=O)[C@H](Cc1ccccc1)NC(=O)[C@H](CCCNC(=N)N)NC(=O)[C@H](CCCNC(=N)N)NC(=O)CN)C(=O)N[C@H](C(=O)N[C@H](C(=O)N[C@H](C(=O)N[C@@H](CCCNC(=N)N)C(=O)O)C(C)C)[C@@H](C)O)C(C)C` [A1-mini], the “co-assembly with Hdm2-ABD deletion variants” value in series [1] is given as “complete abrogation of co-assembly”. The “sedimentation state, isolated” value in series [2] (AUC, data not shown) was “sedimented as a monomer”. Further, in series [3] (absence vs presence of A1-mini, data not shown), the “Δδ13Cα, 1H-1H NOE and heteronuclear NOE differences of 15N-Hdm2-ABD” value was “significant differences in these parameters were not detected”. Further, the “1H-15N HSQC resonance intensities of 15N-Hdm2-ABD” value in series [3] (in presence of four-fold molar excess A1-mini (Suppl. Fig. 5B)) is “significant reduction in the intensity; also recorded: reduced significantly”. The “cells with co-localization with Mdm2 in nucleoli” value in [4] was 7%. For the same molecule, the “inhibition of BrdU incorporation / cell cycle arrest” value in [5] was “did not cause cell cycle arrest; also recorded: No significant differences in the percentage of cells undergoing DNA replication”. For the same molecule, the “solubility of peptide/Hdm2-ABD co-assemblies” value in [6] is over 1000 µM. Moreover, the structure in isolation result in series [7] is “intrinsically unstructured”.
As for (AEAEAKAK)2, in [8], the self-assembly entry is recorded as “self-assembled into β-strand-rich structures with fibrilar characteristics”.
Turning to “Hdm2-ABD: Hdm2 domain spanning residues 210-304 (Arf-binding domain)”, in series [2] (setting [18]), the “frictional ratio (f/f0), isolated” value is listed as 2.18 and the “sedimentation coefficient (s), isolated” value amounted to 1.0 S. In series [2] (0.5 mM, 20 °C, pH 6.0, 10 mM NaCl), the “molecular mass by AUC, isolated” value is recorded as ~ 10,900 Da. Moreover, in series [9], the “radius of hydration (Rh), free” value was found to be 25.7 Å. Besides, the structure in isolation entry in series [7] is “intrinsically unstructured”. In addition, the “secondary 13Cα chemical shift values (Δδ13Cα)” value in series [7] (free Hdm2-ABD, pH 6.0, 25 °C (Suppl. Fig. 7B)) is “close to zero”. Moreover, the structure in isolation result in series [10] is on record as “intrinsically unstructured in isolation”.
With N-CGGGGGRRFLVTVR-C [TR-A1-mini], the “injected cells with nucleolar localization” value in [11] turned out to be 79%. Also, in series [4], the “cells with co-localization with Mdm2 in nucleoli” value is recorded as 7%. Besides, in series [4] (Fig. 5, nuclear injection), the “cells with nucleoplasmic Mdm2 and nucleolar TR-A1-mini localization” value is on record as 93%. Moreover, the “inhibition of BrdU incorporation / cell cycle arrest” value in [5] was “did not inhibit the incorporation of bromo-deoxyuridine (BrdU) into DNA”.
With “mArf-N37: 37-residue intrinsically unstructured N-terminal fragment of p19^Arf (MGRRFLVTVRIQRAGRPLQERVFLVKFVRSRRPRTAS; UniProt Q64364 1-37, looked up, fragment)”, the “Hdm2-ABD concentration at which complete conversion to β-strand occurs” value in series [12] (1 molar equivalent of peptide) is at least 10 µM. The “effect on 15N-Hdm2-ABD resonances” value in [13] is “broaden beyond detection”. In addition, the cell cycle arrest entry in series [14] was “exhibited cell cycle arrest activity in vivo”. Also, the “p53-dependent cell cycle arrest” value in [14] (mouse fibroblasts) is recorded as “caused p53-dependent cell cycle arrest in mouse fibroblasts”. Further, the “binding to Mdm2” value in series [15] is listed as “bound to Mdm2”. The “co-assembly with Mdm2 in nucleoli” value in series [15] (in cells) is listed as “co-assembled specifically with Mdm2 in nucleoli”. In addition, the structure in isolation result in series [10] is “intrinsically unstructured in isolation”.
Take “residues 1-15 of p14^Arf: peptide corresponding to residues 1-15 of p14^Arf (MVRRFLVTLRIRRAC; UniProt Q8N726 1-15, looked up, fragment)”: the “irreversible assembly into bi-molecular oligomers with Hdm2-ABD” value in [12] was “irreversibly assembled into bi-molecular oligomers”. The “assembly with 15-residue H1 peptide of Hdm2” value in [16] is given as “irreversibly assembled into bi-molecular oligomers”.
Regarding “residues 1-15 of p19^Arf: peptide from the N-terminus of p19^Arf spanning residues 1-15 (MGRRFLVTVRIQRAG; UniProt Q64364 1-15, looked up, fragment)”, the “binding to Hdm2-ABD” value in series [12] is given as “bound to Hdm2-ABD”.
Molecule GRRFLVTVR [A1-mini, peptide of residues 2-10 of mouse Arf (p19Arf)] yielded a Kd in series [17] of about 200 µM.

For orientation: Kd means a measure of binding affinity in units of concentration. A high value points to lower affinity.
